Here are results for one compound from ChEMBL document CHEMBL1926509, “Discovery of pyrazolo[1,5-a]pyridines as p110α-selective PI3 kinase inhibitors” (Bioorg Med Chem, 2012).

Activity calls are given as the source filed them. The calls are words filed in the database; no cut-off is given here.

The test system of one series is Mus musculus. In words: Toxicity in human HCT116 cells xenografted Rag1 knockout mouse assessed as body weight loss at 20 mg/kg, ip qd measured up to day 10. Details: dose 20 mg/kg, route intraperitoneal. To be noted: in vivo. It counts as organism-based, HCT-116. Summed up:
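Female specific-pathogen-free Rag1−/− mice carrying subcutaneous HCT-116 tumours, given 20 mg/kg ip daily for 14 days in a DMSO/PEG-400/hydroxypropyl-β-cyclodextrin/water vehicle; controls received vehicle; n = 7 per group. Bodyweight recorded daily; mice culled if loss exceeded 20% of starting weight.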
(In general: Xenograft models place foreign cells or tissue in a host animal.)

The target in series [1] is Ribosomal protein S6 kinase alpha-1 (Homo sapiens) (UniProt Q15418). In words: Inhibition of RSK1 assessed as residual activity at 1 uM.
The target of series [2] is T1, Phosphatidylinositol 4,5-bisphosphate 3-kinase catalytic subunit delta isoform (Homo sapiens, UniProt O00329).
T1 sequence (O00329 whole entry): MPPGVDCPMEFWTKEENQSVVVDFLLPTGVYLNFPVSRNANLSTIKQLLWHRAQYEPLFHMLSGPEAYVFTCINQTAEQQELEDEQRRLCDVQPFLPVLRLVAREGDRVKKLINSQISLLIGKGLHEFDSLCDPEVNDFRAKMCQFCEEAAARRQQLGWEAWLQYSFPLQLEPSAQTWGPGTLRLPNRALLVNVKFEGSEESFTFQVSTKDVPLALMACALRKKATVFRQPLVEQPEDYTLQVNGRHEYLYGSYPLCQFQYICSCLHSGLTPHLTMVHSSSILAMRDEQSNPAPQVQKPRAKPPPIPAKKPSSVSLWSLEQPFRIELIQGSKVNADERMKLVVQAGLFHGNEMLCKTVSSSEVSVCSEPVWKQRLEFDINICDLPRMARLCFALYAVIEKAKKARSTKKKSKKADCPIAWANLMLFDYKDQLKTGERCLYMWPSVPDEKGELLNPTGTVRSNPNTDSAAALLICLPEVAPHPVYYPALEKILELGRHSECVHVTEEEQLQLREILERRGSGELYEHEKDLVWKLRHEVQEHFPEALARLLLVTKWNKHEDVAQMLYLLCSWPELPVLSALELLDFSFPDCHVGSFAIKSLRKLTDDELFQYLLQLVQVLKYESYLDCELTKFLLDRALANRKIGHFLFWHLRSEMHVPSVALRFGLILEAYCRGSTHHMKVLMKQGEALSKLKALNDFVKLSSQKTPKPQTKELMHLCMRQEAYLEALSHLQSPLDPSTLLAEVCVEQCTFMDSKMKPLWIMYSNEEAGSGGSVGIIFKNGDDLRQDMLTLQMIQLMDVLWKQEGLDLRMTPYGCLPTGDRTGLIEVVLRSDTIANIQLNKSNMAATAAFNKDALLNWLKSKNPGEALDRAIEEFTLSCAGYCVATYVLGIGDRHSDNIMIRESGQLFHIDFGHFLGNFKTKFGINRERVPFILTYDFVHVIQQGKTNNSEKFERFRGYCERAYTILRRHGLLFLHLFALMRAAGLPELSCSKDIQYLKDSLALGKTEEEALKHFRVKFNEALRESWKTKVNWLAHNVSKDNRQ
In words: Inhibition of recombinant PI3K p110delta using L-alpha-phosphatidylinositol as substrate and [gamma33P]ATP after 60 mins by thin layer chromatographic technique. The essentials: (§1)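 In-house recombinant class Ia PI3K isoform (0.1 µg) with L-α-phosphatidylinositol substrate in lipid kinase buffer (Tris–HCl pH 7.4, NaCl, EDTA), 1% DMSO final. Started with ATP mix (5 mM MgCl₂, 100 µM ATP plus [γ-³³P]ATP), 1 h at room temperature, stopped with 1 M HCl. Lipids extracted in two steps, separated by TLC, read by phosphorimager. Nine inhibitor concentrations; IC50 averaged over two experiments.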

Series [3] is described as follows: Cytotoxicity against human NZB5 cells expressing wild type p110alpha assessed as inhibition of [3H]thymidine incorporation after 5 days. It counts as functional, cell-based. The essentials:
(§2)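 Early-passage lab-derived lines in α-MEM with insulin, transferrin, selenite and 5% FBS. Seeded at 1000 cells/well; drug added in 10-fold steps up to 20 µM. Incubated five days under 5% O₂/5% CO₂/90% N₂, with ³H-thymidine (0.04 µCi/well) over the last 6 h. Duplicates per dose; least-squares exponential fit; IC50 is the concentration giving 50% less incorporation.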
For orientation: Incorporation of labelled thymidine or its analogues reports DNA synthesis.

The nature of series [4]: Inhibition of DNA-PK.
Series [5] is described as follows: Inhibition of PKA assessed as residual activity at 10 uM.
In series [6] the target is Insulin receptor (Homo sapiens) (UniProt P06213). In words: Inhibition of IR assessed as residual activity at 1 uM.
Series [7] concerns the target Misshapen-like kinase 1 (Homo sapiens) (UniProt Q8N4C8). In words: Inhibition of MINK1 assessed as residual activity at 1 uM.
Series [8] is described as follows: Selectivity ratio of IC50 for PI3K p110beta to IC50 for PI3K p110alpha.
In series [9] the target is High affinity nerve growth factor receptor (Homo sapiens) (UniProt P04629). In words: Inhibition of TrkA assessed as residual activity at 1 uM.
For series [10], the target named is T2, Phosphatidylinositol 4,5-bisphosphate 3-kinase catalytic subunit alpha isoform (Homo sapiens, UniProt P42336). To be noted: 100 nM.
A short description of series [11]: Cytotoxicity against human NZOV9 cells expressing p110alpha Y1021C mutant assessed as inhibition of [3H]thymidine incorporation after 5 days. It counts as functional, cell-based. The essentials: as §2
The nature of series [12]: Selectivity ratio of IC50 for PI3K p110delta to IC50 for PI3K p110alpha.
Series [13] deals with Insulin receptor (Homo sapiens) (UniProt P06213). In words: Inhibition of IR assessed as residual activity at 10 uM.
Series [14] concerns the target Mitogen-activated protein kinase 14 (Homo sapiens) (UniProt Q16539). In words: Inhibition of p38alpha assessed as residual activity at 10 uM.
The target is the same in series [15]. In words: Inhibition of p38alpha assessed as residual activity at 1 uM.
Series [16] is described as follows: Inhibition of PKA assessed as residual activity at 1 uM.
For series [17], the target named is T2, Phosphatidylinositol 4,5-bisphosphate 3-kinase catalytic subunit alpha isoform. In words: Inhibition of recombinant PI3K p110alpha using L-alpha-phosphatidylinositol as substrate and [gamma33P]ATP after 60 mins by thin layer chromatographic technique. The essentials:
as §1

The target of series [18] is Misshapen-like kinase 1 (Homo sapiens) (UniProt Q8N4C8). In words: Inhibition of MINK1 assessed as residual activity at 10 uM.
The target in series [19] is High affinity nerve growth factor receptor (Homo sapiens) (UniProt P04629). In words: Inhibition of TrkA assessed as residual activity at 10 uM.
A further series concerns HCT-116. In words: Antitumor activity against human HCT116 cells xenografted in Rag1 knockout mouse assessed as tumor growth inhibition at 20 mg/kg, ip qd for 14 days relative to untreated control. To be noted: HCT-116, ip, 336 h, route intraperitoneal, read-out: GI. Type of series: functional. Summed up:
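Female specific-pathogen-free Rag1−/− mice, age-matched, inoculated subcutaneously with 5×10⁶ HCT-116 cells in PBS. Dosed ip at 20 mg/kg q.d. for 14 days in 7.5% DMSO/42.5% PEG-400/20% hydroxypropyl-β-cyclodextrin/30% water; controls received vehicle only; n = 7 per group. Tumour volume measured three times weekly; 1-way ANOVA with Holm-Sidak comparison at study end.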

In series [20] the target is Dual specificity mitogen-activated protein kinase kinase 1 (Homo sapiens) (UniProt Q02750). In words: Inhibition of MKK1 assessed as residual activity at 10 uM.

Misshapen-like kinase 1 (Homo sapiens), sequence (Q8N4C8 whole entry, looked up): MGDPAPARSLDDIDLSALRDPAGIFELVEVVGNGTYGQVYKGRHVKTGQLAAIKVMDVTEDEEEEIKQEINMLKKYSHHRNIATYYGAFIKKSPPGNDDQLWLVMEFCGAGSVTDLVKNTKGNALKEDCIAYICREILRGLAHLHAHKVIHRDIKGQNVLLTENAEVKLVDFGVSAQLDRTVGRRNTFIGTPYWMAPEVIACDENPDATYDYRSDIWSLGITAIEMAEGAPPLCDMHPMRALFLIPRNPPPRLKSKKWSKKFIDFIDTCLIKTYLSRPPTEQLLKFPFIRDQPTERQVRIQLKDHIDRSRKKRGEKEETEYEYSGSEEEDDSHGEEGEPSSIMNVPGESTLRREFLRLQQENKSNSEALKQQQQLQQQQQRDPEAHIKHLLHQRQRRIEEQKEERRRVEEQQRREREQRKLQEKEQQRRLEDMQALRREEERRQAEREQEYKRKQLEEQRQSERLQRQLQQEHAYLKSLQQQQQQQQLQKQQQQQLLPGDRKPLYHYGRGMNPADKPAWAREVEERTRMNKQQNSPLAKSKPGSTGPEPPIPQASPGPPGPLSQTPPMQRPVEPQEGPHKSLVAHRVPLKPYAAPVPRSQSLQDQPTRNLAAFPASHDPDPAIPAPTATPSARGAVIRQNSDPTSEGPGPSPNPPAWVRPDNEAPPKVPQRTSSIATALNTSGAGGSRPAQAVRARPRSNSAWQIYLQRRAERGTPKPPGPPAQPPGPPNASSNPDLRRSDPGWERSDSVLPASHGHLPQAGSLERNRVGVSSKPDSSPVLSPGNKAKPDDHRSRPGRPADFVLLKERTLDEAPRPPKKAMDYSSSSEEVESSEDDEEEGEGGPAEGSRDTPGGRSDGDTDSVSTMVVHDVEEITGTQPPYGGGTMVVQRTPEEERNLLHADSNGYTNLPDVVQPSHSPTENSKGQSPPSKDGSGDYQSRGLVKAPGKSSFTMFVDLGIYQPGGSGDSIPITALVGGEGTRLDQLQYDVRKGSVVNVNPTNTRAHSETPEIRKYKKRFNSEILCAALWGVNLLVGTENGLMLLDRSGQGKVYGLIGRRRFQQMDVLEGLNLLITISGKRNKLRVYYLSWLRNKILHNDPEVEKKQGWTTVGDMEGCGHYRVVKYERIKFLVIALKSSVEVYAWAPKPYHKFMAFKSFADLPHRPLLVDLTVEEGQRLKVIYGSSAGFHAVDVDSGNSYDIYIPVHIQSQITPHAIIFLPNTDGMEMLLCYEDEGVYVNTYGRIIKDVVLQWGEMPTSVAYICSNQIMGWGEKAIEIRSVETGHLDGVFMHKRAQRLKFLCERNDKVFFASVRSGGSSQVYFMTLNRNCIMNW
High affinity nerve growth factor receptor (Homo sapiens), sequence (P04629 33-796 limits assumed): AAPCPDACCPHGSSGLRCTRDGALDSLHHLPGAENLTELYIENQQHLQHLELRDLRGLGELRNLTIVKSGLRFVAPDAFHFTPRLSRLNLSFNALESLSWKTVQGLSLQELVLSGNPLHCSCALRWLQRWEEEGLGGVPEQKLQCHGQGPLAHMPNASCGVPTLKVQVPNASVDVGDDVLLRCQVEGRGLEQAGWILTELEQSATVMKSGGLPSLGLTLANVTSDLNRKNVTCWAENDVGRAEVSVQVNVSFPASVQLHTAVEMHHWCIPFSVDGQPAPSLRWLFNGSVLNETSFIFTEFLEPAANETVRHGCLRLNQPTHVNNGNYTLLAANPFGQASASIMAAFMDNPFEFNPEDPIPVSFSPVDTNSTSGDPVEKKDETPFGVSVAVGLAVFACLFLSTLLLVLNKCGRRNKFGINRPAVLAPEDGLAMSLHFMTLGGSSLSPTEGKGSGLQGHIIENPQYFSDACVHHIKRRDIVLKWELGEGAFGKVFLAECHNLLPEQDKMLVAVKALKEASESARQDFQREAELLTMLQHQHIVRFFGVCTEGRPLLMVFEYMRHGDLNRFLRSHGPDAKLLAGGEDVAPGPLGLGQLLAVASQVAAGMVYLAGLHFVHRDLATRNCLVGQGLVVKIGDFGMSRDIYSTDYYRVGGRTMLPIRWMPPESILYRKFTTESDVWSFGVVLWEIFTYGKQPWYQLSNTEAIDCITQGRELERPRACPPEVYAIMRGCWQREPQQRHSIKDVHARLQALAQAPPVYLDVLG
Insulin receptor (Homo sapiens), sequence (P06213 28-758 limits assumed): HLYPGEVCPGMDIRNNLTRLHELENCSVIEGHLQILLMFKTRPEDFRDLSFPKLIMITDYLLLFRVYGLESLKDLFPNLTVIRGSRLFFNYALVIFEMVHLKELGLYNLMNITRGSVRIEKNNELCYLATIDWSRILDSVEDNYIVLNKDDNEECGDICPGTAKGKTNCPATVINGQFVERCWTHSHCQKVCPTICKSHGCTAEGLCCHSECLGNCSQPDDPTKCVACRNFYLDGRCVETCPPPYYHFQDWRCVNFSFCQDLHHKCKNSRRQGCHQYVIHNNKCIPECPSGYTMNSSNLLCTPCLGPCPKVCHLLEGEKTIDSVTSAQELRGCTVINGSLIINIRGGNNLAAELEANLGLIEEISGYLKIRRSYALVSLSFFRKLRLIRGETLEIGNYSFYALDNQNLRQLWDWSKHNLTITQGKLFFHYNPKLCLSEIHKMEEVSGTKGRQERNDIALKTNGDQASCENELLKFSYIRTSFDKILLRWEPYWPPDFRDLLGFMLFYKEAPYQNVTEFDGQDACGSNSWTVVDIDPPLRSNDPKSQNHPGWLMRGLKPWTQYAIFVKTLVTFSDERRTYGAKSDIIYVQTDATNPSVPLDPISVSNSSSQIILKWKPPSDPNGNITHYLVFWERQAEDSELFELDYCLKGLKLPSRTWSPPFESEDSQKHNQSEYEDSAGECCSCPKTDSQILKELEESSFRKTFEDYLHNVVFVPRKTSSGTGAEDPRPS
Insulin receptor (Homo sapiens), sequence (P06213 763-1382 limits assumed): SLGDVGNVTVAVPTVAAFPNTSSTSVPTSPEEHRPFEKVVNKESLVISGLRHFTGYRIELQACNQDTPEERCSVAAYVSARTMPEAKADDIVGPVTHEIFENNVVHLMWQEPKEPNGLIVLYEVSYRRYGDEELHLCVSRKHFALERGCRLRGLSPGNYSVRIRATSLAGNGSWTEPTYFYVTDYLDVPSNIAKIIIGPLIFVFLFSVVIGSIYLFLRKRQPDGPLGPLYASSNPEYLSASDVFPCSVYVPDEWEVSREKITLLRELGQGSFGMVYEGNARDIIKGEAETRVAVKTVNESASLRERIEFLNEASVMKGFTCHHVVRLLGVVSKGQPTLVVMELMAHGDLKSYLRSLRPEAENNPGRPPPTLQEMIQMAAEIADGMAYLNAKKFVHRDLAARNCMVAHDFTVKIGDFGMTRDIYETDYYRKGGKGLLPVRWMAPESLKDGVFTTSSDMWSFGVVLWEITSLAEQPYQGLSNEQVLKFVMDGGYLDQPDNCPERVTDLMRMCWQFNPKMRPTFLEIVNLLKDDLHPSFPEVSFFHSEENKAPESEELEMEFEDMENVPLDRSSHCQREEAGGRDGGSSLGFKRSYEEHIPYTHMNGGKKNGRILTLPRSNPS
T2 sequence (P42336 whole entry, canonical isoform): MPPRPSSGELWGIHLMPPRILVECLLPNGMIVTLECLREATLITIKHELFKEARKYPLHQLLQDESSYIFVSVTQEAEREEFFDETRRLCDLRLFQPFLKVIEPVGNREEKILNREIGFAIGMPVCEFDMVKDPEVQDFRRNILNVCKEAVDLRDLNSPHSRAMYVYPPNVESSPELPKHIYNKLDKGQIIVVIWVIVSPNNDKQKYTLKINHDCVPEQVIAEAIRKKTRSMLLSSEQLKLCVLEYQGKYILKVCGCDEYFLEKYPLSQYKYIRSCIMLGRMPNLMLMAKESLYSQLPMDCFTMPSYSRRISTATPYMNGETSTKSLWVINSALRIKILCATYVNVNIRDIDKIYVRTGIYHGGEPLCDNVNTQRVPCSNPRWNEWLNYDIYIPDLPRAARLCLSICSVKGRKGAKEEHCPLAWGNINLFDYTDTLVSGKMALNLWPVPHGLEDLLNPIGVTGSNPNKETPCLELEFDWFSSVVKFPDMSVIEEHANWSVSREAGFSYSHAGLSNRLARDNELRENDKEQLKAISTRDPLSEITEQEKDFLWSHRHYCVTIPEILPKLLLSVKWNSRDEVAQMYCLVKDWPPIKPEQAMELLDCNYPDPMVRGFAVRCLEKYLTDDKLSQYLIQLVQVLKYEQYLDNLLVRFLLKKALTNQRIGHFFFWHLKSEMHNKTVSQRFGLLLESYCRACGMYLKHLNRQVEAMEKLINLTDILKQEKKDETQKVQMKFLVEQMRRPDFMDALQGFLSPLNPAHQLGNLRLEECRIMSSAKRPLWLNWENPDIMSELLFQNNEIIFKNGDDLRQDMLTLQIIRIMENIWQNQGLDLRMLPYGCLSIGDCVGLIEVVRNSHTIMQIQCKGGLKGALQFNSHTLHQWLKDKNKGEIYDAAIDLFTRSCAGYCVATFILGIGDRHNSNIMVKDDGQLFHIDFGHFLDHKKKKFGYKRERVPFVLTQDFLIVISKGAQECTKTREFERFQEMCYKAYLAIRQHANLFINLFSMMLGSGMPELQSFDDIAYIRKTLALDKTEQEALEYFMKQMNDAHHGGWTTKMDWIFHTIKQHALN
Mitogen-activated protein kinase 14 (Homo sapiens), sequence (Q16539 whole entry): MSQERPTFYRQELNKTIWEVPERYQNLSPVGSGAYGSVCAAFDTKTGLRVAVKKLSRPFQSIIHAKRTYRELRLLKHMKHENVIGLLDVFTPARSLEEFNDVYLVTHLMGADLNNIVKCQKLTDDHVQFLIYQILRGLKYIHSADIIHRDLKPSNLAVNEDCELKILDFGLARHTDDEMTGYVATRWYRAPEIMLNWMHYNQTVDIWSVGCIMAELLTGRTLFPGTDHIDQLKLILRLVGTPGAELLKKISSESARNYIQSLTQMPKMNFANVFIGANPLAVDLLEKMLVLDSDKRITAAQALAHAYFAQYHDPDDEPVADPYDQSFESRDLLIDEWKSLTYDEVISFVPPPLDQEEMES

One may read the IC50 as the point on the concentration scale where inhibition reaches its midpoint. For `Cc1ccc([N+](=O)[O-])cc1S(=O)(=O)N(C)/N=C/c1cnn2ccc(C#N)cc12`, the Activity result in the series with Mus musculus was “Non-toxic”; in series [1], 4%; in [5], 1%; in [6], 55%; in series [7], 5%; in series [9], 19%. For the same compound, the Activity in series [13] is 42%; in series [14] it was 9%; in [15], 18%; in [16], 1%; in [18], 2%; in [19], 13%. Besides, the Activity in series [20] came to 8%. The concentration for half-maximal inhibition (IC50) is 49 nM in series [2]; 60 nM in series [3]; 1.1 nM in series [4]; 1400 nM in series [11]; 0.9 nM in series [17]. For the same compound, the Ratio IC50 in series [8] and in [12] was 50 in each case. Moreover, in series [10], the inhibition result was “inactive”. In addition, the inhibition in vivo at 20 mg/kg in the series with HCT-116 was determined as 39.1%.
